Assay results published in PMC8526916 (International Journal for Parasitology: Drugs and Drug …, 2021).

Assays:
[1] = test system: Neospora caninum Nc-Spain7 tachyzoites; assay: Rectal temperatures and fever in N. caninum-infected pregnant sheep; assay type: in vivo; details: days 5, 7 and 9 pi
[2] = Plasma protein binding by equilibrium dialysis, dog plasma; assay type: in vitro ADME; details: 5 μM
How it was run: (§1)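 Test compound in DMSO was spiked into plasma at 5 μM; an aliquot of spiked plasma served as the 100% recovery standard. Samples were matrix-matched, extracted in 80% acetonitrile with internal standard and quantified by UPLC-MS/MS. Fraction bound = bound/(unbound + bound), corrected for matrix dilution.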

[3] = test system: Neospora caninum; assay: qPCR parasite burden in placentomes and foetal brain; assay type: in vivo; details: aborted sheep
How it was run: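 DNA was extracted by paramagnetic-particle capture from 50–100 mg of foetal brain (three replicates each) and six placental samples per dam. Samples were screened by nested Nc5-PCR (337 bp product), with 10, 1 and 0.1 tachyzoite-equivalent controls in 100 ng sheep DNA and an uninfected-group negative. PCR-positive samples were quantified by real-time PCR; burdens compared by Mann–Whitney test.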

[4] = test system: N. caninum soluble antigens; assay: In-house indirect ELISA, IgG against N. caninum soluble antigens in dams; assay type: in vivo, sheep
How it was run: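 Dam sera were collected before infection, at 3, 5, 7 and 10 days pi, then weekly. Plates were coated with soluble N. caninum antigen and blocked; sera were diluted 1:100 in 1% BSA in PBS with 0.05% Tween 20. Detection used HRP anti-goat/sheep IgG (1:20000) with ABTS, stopped with 0.3 M oxalic acid, read at OD405 and expressed as RIPC. Analysis: repeated-measures two-way ANOVA to day 28 pi, one-way ANOVA after.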

[5] = BKI-1294 plasma exposure; assay type: in vivo, sheep; details: G1
How it was run: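 Rasa Aragonesa ewes (12 months, seronegative), challenged i.v. with Nc-Spain7 tachyzoites. From 48 h pi, test compound was given orally by oro-ruminal probe at 100 mg/kg, 5 doses every other day. Heparinized blood was sampled at set times and plasma analysed by LC-MS/MS. Troughs were taken 48 h after each dose; values are mean ± S.D.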

[6] = test system: IFNγ; assay: Peripheral blood cell stimulation assay, IFNγ production; assay type: in vivo, sheep
How it was run: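 Heparinized jugular blood from dams was sampled before infection, at 3, 5, 7 and 10 days pi, then weekly. Blood was cultured with soluble N. caninum antigen or ConA for 24 h at 37 °C, 5% CO2, and IFNγ measured in supernatants by enzyme immunoassay. Analysis: repeated-measures two-way ANOVA to day 28 pi, one-way ANOVA afterwards; mean ± S.D.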

[7] = ref Schaefer et al., 2016; cited from earlier work
[8] = test system: NcSAG1; assay: Commercial TgSAG1 ELISA, anti-NcSAG1 IgG in dams; assay type: in vivo, sheep; details: days 21 (P < 0.01) and 42 pi (P < 0.05)
[9] = Safety monitoring of treated pregnant sheep; assay type: in vivo
How it was run: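 Infected pregnant ewes received test compound orally at 100 mg/kg, 5 doses every other day from 48 h pi; uninfected controls received vehicle. A veterinarian observed animals daily for faecal consistency, blood in faeces and behavioural changes. Rectal temperature was taken daily to day 14 pi, then weekly; >40 °C counted as fever.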

[10] = Plasma protein binding by equilibrium dialysis, rat plasma; assay type: in vitro ADME; details: 5 μM
How it was run: as §1

[11] = mice; ref Vidadala et al., 2016; cited from earlier work
[12] = test system: Neospora caninum Nc-Spain7 tachyzoites; assay: Foetal survival in pregnant sheep infected with N. caninum at mid-pregnancy; assay type: in vivo
[13] = test system: Toxoplasma gondii oocysts; details: sheep infected with T. gondii oocysts during pregnancy; ref Sánchez-Sánchez et al., 2019; cited from earlier work
[14] = test system: Nc-Spain7 isolate; details: in vitro, ref Winzer et al., 2015; cited from earlier work
[15] = Plasma protein binding by equilibrium dialysis, human plasma; assay type: in vitro ADME; details: 5 μM
How it was run: as §1

[16] = pregnant sheep; ref Sánchez-Sánchez et al., 2019; cited from earlier work
[17] = Plasma protein binding by equilibrium dialysis, mouse plasma; assay type: in vitro ADME; details: 5 μM
How it was run: as §1

CCOc1ccc2cc(-c3nn(CC4CCN(C)CC4)c4ncnc(N)c34)ccc2c1 [BKI-1294]
rectal temperatures versus infected/untreated group [1]: significantly lower increase in rectal temperatures | plasma protein binding (bound) [2]: 52% | parasite burden in placentomes versus infected/untreated group [3]: No significant differences | IgG levels against N. caninum soluble antigens versus infected/untreated group ([4]; days 14, 21 and 28 pi): lower antibody response | IgG levels against N. caninum soluble antigens versus infected/untreated group ([4]; from day 35 pi onwards): no significant differences | trough plasma concentrations ([5]; 48 h after 1st oral dose of 100 mg/kg): 0.7 ± 0.4 µM | trough plasma concentrations ([5]; 48 h after 2nd oral dose of 100 mg/kg): 0.7 ± 0.4 µM | trough plasma concentrations ([5]; 48 h after 3rd oral dose of 100 mg/kg): 0.9 ± 0.5 µM | trough plasma concentrations ([5]; 48 h after 4th oral dose of 100 mg/kg): 1.4 ± 1.1 µM | trough plasma concentrations ([5]; 48 h after 5th oral dose of 100 mg/kg): 1.3 ± 0.8 µM | IFNγ levels versus infected/untreated group ([6]; day 7 pi, blood stimulated with N. caninum antigen, P < 0.0001): higher IFNγ levels | IFNγ levels relative to infected/untreated group ([6]; days 14, 21 and 28 pi, not significant): approximately 10 fold | PPB in mice [7]: 85% | anti-NcSAG1 IgG levels versus infected/untreated group [8]: lower anti-NcSAG1 IgG levels | safety of oral administration ([9]; N. caninum-infected pregnant sheep, oral 100 mg/kg x5): safe | Diarrhoea, bloody stools, and behavioural disorders ([9]; oral 100 mg/kg, 5 doses every other day, pregnant sheep): not observed | plasma protein binding (bound) [10]: 85% | CNS crossing [11]: 30% | bioavailability lower than BKI-1553 [11]: 30 fold | plasma clearance [11]: high plasma clearance | median day of foetal death ([12]; G1 infected/treated (G2: 45)): 44 day pi | foetal mortality (sheep whose foetuses died, 7 out of 8) ([12]; G1 infected/treated, same in G2 untreated): 87% | foetal survival rate versus infected/untreated group ([12]; log-rank test): no significant differences | efficacy against abortion [13]: 71% | efficacy against vertical transmission [13]: 53% | IC50 [14]: 270 ± 20 nM | plasma protein binding (bound) [15]: 85% | safety of repeated oral administration [16]: safe, both locally and systemically | plasma protein binding (bound) [17]: 85%
